The test system of test [1] is MCF7. Kind of test: Inhibition of HSP90 in human MCF7 cells assessed as decrease in ERalpha level at 100 uM after 16 hrs by Western blot analysis. In kind it is cell-based. A digest of the protocol:
(§1)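 Treated MCF-7 cell lysates were immunoblotted using the primary antibodies ERα (HC20) and Raf-1 (C12), with detection by a peroxidase-labelled secondary antibody. The control lysate came from DMSO-exposed cells. A nonspecific band served as the loading control.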
In general terms: A western blot detects proteins with antibodies after separation by electrophoresis.

Test [2] deals with MCF7. Kind of test: Inhibition of HSP90 in human MCF7 cells assessed as decrease in Raf-1 level at 100 uM after 16 hrs by Western blot analysis. In kind it is cell-based. A digest of the protocol: as §1
Test [3] has as its system MCF7. Kind of test: Reversal of inhibition of HSP90 in human MCF7 cells assessed as decrease in ERalpha level at 100 uM after 16 hrs in presence of MG132 by Western blot analysis. In kind it is cell-based.
For test [4], the system named is MELN. The test is described as follows: Effect on estradiol-induced transcription in human MELN cells assessed as inhibition of luciferase activity at 200 uM after 18 hrs relative to control. In kind it is functional, cell-based. The procedure, abridged: (§2)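 MELN breast cancer cells were treated for 18 h with the compounds, with or without 0.1 nM estradiol. Luciferase activity was measured and expressed as fold induction relative to untreated control cells.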

Test [5] has as its system MELN. The test is described as follows: Effect on estradiol-induced transcription in human MELN cells assessed as increase in luciferase activity at 200 uM after 18 hrs relative to control. In kind it is functional, cell-based. The procedure, abridged: as §2
The test system of test [6] is MCF7. The test is described as follows: Antiproliferative activity against human MCF7 cells after 72 hrs by MTT assay. In kind it is functional, cell-based. The note with it: MCF7, 72 h. A digest of the protocol:
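MCF-7 cells were seeded at 5000 cells/well and, after 24 h, exposed to serial dilutions for 72 h. Survival was read by MTT. IC50 is the concentration giving 50% growth inhibition versus vehicle-treated cells. Values are the means of three experiments run in sextuplicate, with standard deviation.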
(Formazan colour is commonly taken as a measure of viable cells.)

The test system of test [7] is MCF7. Kind of test: Inhibition of HSP90 in human MCF7 cells assessed as decrease in progesterone receptor A level. In kind it is cell-based. A digest of the protocol: (§3)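 MCF-7 cells were exposed to increasing concentrations, and lysates were immunoblotted for PRA and PRB with a PR (Ab-8) primary antibody and a peroxidase-labelled secondary antibody. The control was a DMSO-exposed lysate. A nonspecific band served as the constant loading reference.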

Test [8] concerns MCF7. The test is described as follows: Inhibition of HSP90 in human MCF7 cells assessed as decrease in progesterone receptor B level. In kind it is cell-based. The procedure, abridged:
as §3

Experimental findings from ChEMBL document CHEMBL1142362, “Synthesis and biological activity of simplified denoviose-coumarins related to novobiocin as potent inhibitors of heat-shock protein 90 (hsp90)” (Bioorg Med Chem Lett, 2008) are described below.

SMILES strings stand for the structures. The source made the active and inactive calls. The rule behind the calls is not given here.

The term IC50 denotes the concentration that inhibits the measured activity by half. Low readings indicate inhibition by little substance, high ones a need for much substance.

Consider `CCCC(=O)Nc1c(-c2cc(OC)c(OC)c(OC)c2)c2ccccc2oc1=O`, for which the result with MCF7 [1] and in the test with MCF7 [2] was inactive.

With `COc1ccc2cc(C(=O)Nc3c(O)c4ccccc4oc3=O)c(=O)oc2c1`, the result in the test with MCF7 [3], in the test on MCF7 [1] and in the test with MCF7 [2] was Active.

With `COc1ccccc1CC(=O)Nc1c(OS(=O)(=O)c2ccc(C)cc2)c2ccccc2oc1=O`, the outcome with MELN [4] was Active.

On to `CC1(C)C=Cc2cc(C(=O)Nc3c(O)c4ccccc4oc3=O)ccc2O1`, for which the outcome with MCF7 [1] and with MCF7 [2] was inactive. In addition, in the test with MELN [5], the result was Active.

For the molecule `CC(=O)Nc1c(O)c2ccccc2oc1=O`, the outcome in the test with MCF7 [3], in the test with MCF7 [1] and in the test on MCF7 [2] was Active.

In the case of `CCCC(=O)Nc1c(O)c2ccccc2oc1=O`, the result with MCF7 [1] and in the test on MCF7 [2] was inactive. The outcome with MELN [4] was Active.

As to `COc1cccc(OC)c1C(=O)Nc1c(O)c2ccccc2oc1=O`, the result with MCF7 [3], in the test on MCF7 [1] and in the test with MCF7 [2] was Active.

In the case of `CCCCCCCCCCCCC(=O)Nc1c(OS(=O)(=O)c2ccc(C)cc2)c2ccccc2oc1=O`, the outcome with MCF7 [3], with MCF7 [1], in the test with MCF7 [2] and in the test on MELN [4] was Active. In addition, the IC50 in the test on MCF7 [6] is 50 µM.

Consider `CCCC(=O)Nc1c(OS(=O)(=O)c2ccc(C)cc2)c2ccccc2oc1=O`, for which the outcome in the test with MCF7 [3], in the test on MCF7 [1], with MCF7 [2] and in the test with MELN [4] was Active. Also, in the test with MCF7 [6], half-maximal inhibition (IC50) required 75 µM.

Take `CCCCCCCCCCCCC(=O)Nc1c(-c2ccc(OC)cc2)c2ccccc2oc1=O`: the outcome in the test on MCF7 [3], in the test with MCF7 [1] and with MCF7 [2] was Active.

For `Cc1ccc(S(=O)(=O)Oc2c(NC(=O)c3ccc4c(c3)C=CC(C)(C)O4)c(=O)oc3ccccc23)cc1`, the result with MCF7 [3], with MCF7 [1], in the test with MCF7 [2], in the test on MCF7 [7], with MCF7 [8] and in the test on MELN [4] was Active. The IC50 in the test on MCF7 [6] is 35 µM.

As for `CCCCCCCCCCCCC(=O)Nc1c(-c2ccc(Cl)cc2)c2ccccc2oc1=O`, the outcome with MCF7 [1] and in the test with MCF7 [2] was inactive.

`COc1ccccc1CC(=O)Nc1c(O)c2ccccc2oc1=O`: the outcome with MCF7 [3], in the test on MCF7 [1] and in the test on MCF7 [2] was Active.

On to `COc1cc(C(=O)Nc2c(OS(=O)(=O)c3ccc(C)cc3)c3ccccc3oc2=O)cc(OC)c1OC`, for which the outcome in the test on MCF7 [3], in the test on MCF7 [1] and in the test with MELN [4] was Active. Also, the result with MCF7 [2] was inactive. The IC50 in the test with MCF7 [6] was determined as 40 µM.

As to `CC1(C)CCc2cc(C(=O)Nc3c(O)c4ccccc4oc3=O)ccc2O1`, the outcome in the test on MCF7 [3], in the test on MCF7 [1] and in the test with MCF7 [2] was Active.

As to `COc1ccc(-c2c(NC(=O)c3cc(OC)c(OC)c(OC)c3)c(=O)oc3ccccc23)cc1`, the result in the test with MCF7 [1] and in the test with MCF7 [2] was inactive.

Turning to `COc1ccc(-c2c(NC(=O)c3ccc(OC)cc3OC)c(=O)oc3ccccc23)cc1`, the result in the test with MCF7 [1] and with MCF7 [2] was inactive.

`Cc1ccc(S(=O)(=O)Oc2c(NC(=O)C3=Cc4ccccc4OC3)c(=O)oc3ccccc23)cc1`: the outcome with MCF7 [3], in the test on MCF7 [1], in the test on MCF7 [2] and in the test on MELN [4] was Active. This molecule also had an IC50 in the test with MCF7 [6] of 70 µM.

As for `CCCCCCCCCCCCC(=O)Nc1c(-c2cc(OC)c(OC)c(OC)c2)c2ccccc2oc1=O`, the outcome in the test with MCF7 [1] and in the test with MCF7 [2] was inactive.
